The source of these data is publication PMC10621021 (ACS Omega, 2023).

Data set [1] deals with amastigote stages of Leishmania major. The note with it: cited from earlier work.
Data set [2] concerns L. amazonensis promastigotes. In words: Antileishmanial activity against promastigotes of L. amazonensis. Particulars: for IC50: Leishmania amazonensis, 72 h, read-out: Promastigotes IC50, L. amazonensis promastigotes, MTT, 72 h, 6.25–100 μM; for antileishmanial activity on promastigotes (in words): L. amazonensis promastigotes, up to 100 μM. In kind it is cell-based, Leishmania amazonensis. The procedure, abridged: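 Log-phase promastigotes at 2 × 10^6 cells/mL exposed to compound 6.25–100 μM for 72 h at 25 °C. MTT (5 mg/mL solution) added for 4 h, absorbance read at 570 nm. Viability is expressed relative to untreated parasites. IC50 from three independent experiments; miltefosine was the reference.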

Another data set relates to HEPG2. In words: MTT cell viability, HEPG2. In kind it is cell-based, human. Particulars: 25 μM.
The test system of a further data set is MDA-MB-231. In words: MTT cell viability, MDA-MB-231. In kind it is cell-based, human. Particulars: 25 μM.
For data set [3], the system named is intracellular amastigotes of L. amazonensis RFP. Type of data set: cell-based, Leishmania amazonensis. Particulars: for antileishmanial activity on amastigotes (in words): L. amazonensis intracellular amastigotes, up to 100 μM. The procedure, abridged:
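BALB/c peritoneal macrophages (3% thioglycolate-elicited), adherent, infected 10:1 with stationary-phase RFP-transfected L. amazonensis IFLA/BR/67/PH8 promastigotes. After 4 h, wash, then compound 12.5–100 μM for 72 h at 33 °C, 5% CO2. Lysis in deionized water, fluorescence Ex 540/Em 600 nm. IC50 from mean of three independent experiments.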

“And” between values parts separate entries of the source, which are not always exact repeats. Identical values can stand only once. Some results are limits rather than exact numbers.

In the case of `Cc1ccc(-c2c(-c3ccccc3)nc3ccccn23)cc1` [Compound 2, 2-phenyl-3-(p-tolyl)imidazo[1,2-a]pyridine], the IC50 in data set [1] was 4 µM.
Consider `CC(C)(C)CC(C)(C)Nc1c(-c2ccc3c(c2)OCO3)nc2ncccn12` [Compound 14, 2-(benzo[d][1,3]dioxol-5-yl)-N-(2,4,4-trimethylpentan-2-yl)imidazo[1,2-a]pyrimidin-3-amine], for which the IC50 in data set [2] was determined as 46.1 µM.
As to `CC(C)(C)CC(C)(C)Nc1c(-c2ccccc2)nc2ncccn12` [Compound 18, 2-phenyl-N-(2,4,4-trimethylpentan-2-yl)imidazo[1,2-a]pyrimidin-3-amine], the “cytotoxicity on HEP-G2 (in words)” value in the data set with HEPG2 is recorded as “no any significant cytotoxicity”. The “cytotoxicity on MDA-MB-231 (in words)” value in the data set with MDA-MB-231 was “no any significant cytotoxicity”.
As for `COc1ccc(-c2nc3ncccn3c2NC(C)(C)CC(C)(C)C)cc1O` [Compound 22, 2-methoxy-5-(3-((2,4,4-trimethylpentan-2-yl)amino)imidazo[1,2-a]pyrimidin-2-yl)phenol], in data set [2], the “antileishmanial activity on promastigotes (in words)” value is reported as “not tolerated for the antileishmanial activity”. Besides, the “antileishmanial activity on amastigotes (in words)” value in data set [3] was “not tolerated for the antileishmanial activity”. In addition, the “cytotoxicity on HEP-G2 (in words)” value in the data set with HEPG2 is on record as “no any significant cytotoxicity”. Further, the “cytotoxicity on MDA-MB-231 (in words)” value with MDA-MB-231 is recorded as “no any significant cytotoxicity”.
Turning to `CC(C)(C)CC(C)(C)Nc1c(-c2cccc([N+](=O)[O-])c2)nc2ncccn12` [Compound 23, 2-(3-nitrophenyl)-N-(2,4,4-trimethylpentan-2-yl)imidazo[1,2-a]pyrimidin-3-amine], in data set [2], the “antileishmanial activity on promastigotes (in words)” value was “did not show any biological activity”. Also, the “antileishmanial activity on amastigotes (in words)” value in data set [3] is recorded as “did not show any biological activity”.
In the case of `CC(C)(C)CC(C)(C)Nc1c(-c2cccc(C#N)c2)nc2ncccn12` [Compound 24, 3-(3-((2,4,4-trimethylpentan-2-yl)amino)imidazo[1,2-a]pyrimidin-2-yl)benzonitrile], the IC50 in data set [2] was less than 10 µM. The “Selectivity Index” value in data set [3] (SI: CC50 in peritoneal macrophages/IC50 in intracellular amastigotes) is 10 and > 10. In addition, the “cytotoxicity on HEP-G2 (in words)” value in the data set on HEPG2 was “no any significant cytotoxicity”. For the same molecule, in the data set on MDA-MB-231, the “cytotoxicity on MDA-MB-231 (in words)” value was “no any significant cytotoxicity”.
Consider `CC(C)(C)CC(C)(C)Nc1c(-c2cccnc2)nc2ncccn12` [Compound 25, 2-(pyridin-3-yl)-N-(2,4,4-trimethylpentan-2-yl)imidazo[1,2-a]pyrimidin-3-amine], for which the “antileishmanial activity on promastigotes (in words)” value in data set [2] is given as “evaded the activity”. The “antileishmanial activity on amastigotes (in words)” value in data set [3] is listed as “evaded the activity”. In addition, the “cytotoxicity on HEP-G2 (in words)” value in the data set with HEPG2 was “no any significant cytotoxicity”. Besides, in the data set on MDA-MB-231, the “cytotoxicity on MDA-MB-231 (in words)” value is given as “no any significant cytotoxicity”.
On to `CC(C)(C)CC(C)(C)Nc1c(-c2cccs2)nc2ncccn12` [Compound 26, 2-(thiophen-2-yl)-N-(2,4,4-trimethylpentan-2-yl)imidazo[1,2-a]pyrimidin-3-amine], for which the “antileishmanial activity on amastigotes (in words)” value in data set [3] is “showed an effect on L. amazonensis amastigotes only”.
For the molecule `CCCCc1nc2ncccn2c1NC(C)(C)CC(C)(C)C` [Compound 27, 2-butyl-N-(2,4,4-trimethylpentan-2-yl)imidazo[1,2-a]pyrimidin-3-amine], the “antileishmanial activity on promastigotes (in words)” value in data set [2] is “moderate activity”. Also, the “antileishmanial activity on amastigotes (in words)” value in data set [3] is “moderate activity”.
Consider `CCCCCCCCc1nc2ncccn2c1NC(C)(C)CC(C)(C)C` [Compound 28, 2-octyl-N-(2,4,4-trimethylpentan-2-yl)imidazo[1,2-a]pyrimidin-3-amine], for which the “antileishmanial activity on promastigotes (in words)” value in data set [2] is “moderate activity”. In data set [3], the “antileishmanial activity on amastigotes (in words)” value is listed as “moderate activity”.

As usually defined, the IC50 is the midpoint of a concentration-inhibition curve.
